Experiments:
[1] = target: T1, Phospholipase A2 group V (Homo sapiens) (UniProt P39877); test: Inhibition of human calcium-independent group-5 sPLA2 using Triton-X-100/PAPC/arachidonyl-1-14C PAPC substrate mixed micelles at 0.091 mole_fraction by modified dole assay relative to control; conditions: in the assay text read “group-5 sPLA2” for “calcium-independent group-5 sPLA2”
T1 sequence (whole entry): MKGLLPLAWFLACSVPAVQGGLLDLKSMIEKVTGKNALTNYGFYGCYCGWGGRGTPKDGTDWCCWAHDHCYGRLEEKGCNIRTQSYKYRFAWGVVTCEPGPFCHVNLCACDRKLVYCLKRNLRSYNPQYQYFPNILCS
How it was run: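 Human GV sPLA2 activity was measured by modified Dole assay. Inhibitor was added from a 5 mM DMSO stock to give 0.091 mole fraction in substrate, and percent inhibition was recorded.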

[2] = test system: Phospholipase A2 group VI, Homo sapiens; test: Inhibition of human calcium-independent group-6A iPLA2 using Triton-X-100/PAPC/arachidonyl-1-14C PAPC substrate mixed micelles at 0.091 mole_fraction by modified dole assay relative to control
[3] = target: T2, Cytosolic phospholipase A2 (Homo sapiens) (UniProt P47712); test: Inhibition of human group-4 cPLA2 using Triton-X-100/PAPC/arachidonyl-1-14C PAPC/PIP2 substrate mixed micelles at 0.091 mole_fraction by modified dole assay relative to control
T2 sequence (whole entry): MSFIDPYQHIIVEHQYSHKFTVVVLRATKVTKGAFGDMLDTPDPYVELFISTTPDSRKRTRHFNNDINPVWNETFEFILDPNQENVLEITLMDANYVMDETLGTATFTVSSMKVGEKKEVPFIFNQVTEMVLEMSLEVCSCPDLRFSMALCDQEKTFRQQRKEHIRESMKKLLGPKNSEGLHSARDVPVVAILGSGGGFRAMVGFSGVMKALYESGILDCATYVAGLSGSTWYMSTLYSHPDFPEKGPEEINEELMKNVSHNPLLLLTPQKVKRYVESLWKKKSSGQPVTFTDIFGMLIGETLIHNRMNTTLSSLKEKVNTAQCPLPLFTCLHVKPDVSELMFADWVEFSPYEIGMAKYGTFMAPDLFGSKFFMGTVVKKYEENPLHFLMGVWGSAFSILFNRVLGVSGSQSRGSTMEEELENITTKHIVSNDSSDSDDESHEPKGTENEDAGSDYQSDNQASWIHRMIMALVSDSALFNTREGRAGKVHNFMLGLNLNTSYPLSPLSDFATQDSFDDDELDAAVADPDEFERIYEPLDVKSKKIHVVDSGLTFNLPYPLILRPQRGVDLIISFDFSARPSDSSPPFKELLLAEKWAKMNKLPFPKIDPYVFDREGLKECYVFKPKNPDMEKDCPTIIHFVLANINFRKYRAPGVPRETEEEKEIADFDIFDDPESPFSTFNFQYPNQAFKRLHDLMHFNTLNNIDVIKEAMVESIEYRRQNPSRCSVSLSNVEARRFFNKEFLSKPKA
How it was run: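 Buffer was 100 mM HEPES pH 7.5 with 90 μM CaCl2, 2 mM DTT and 0.1 mg/ml BSA. Activity was read by modified Dole assay with inhibitor at 0.091 mole fraction, added from a 5 mM DMSO stock, and expressed as percent inhibition.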

[4] = test system: Phospholipase A2 group VI, Homo sapiens; test: Inhibition of human calcium-independent group-6A iPLA2 using Triton-X-100/PAPC/arachidonyl-1-14C PAPC substrate mixed micelles by modified dole assay
[5] = target: T1, Phospholipase A2 group V (Homo sapiens); test: Inhibition of human group-5 sPLA2 using Triton-X-100/PAPC/arachidonyl-1-14C PAPC substrate mixed micelles at 0.091 mole_fraction by modified dole assay relative to control
[6] = test system: Phospholipase A2 group VI, Homo sapiens; test: Inhibition of human calcium-independent group-6A iPLA2 using substrate mixed micelles at 0.091 mole_fraction by modified dole assay relative to control
Homo sapiens = species: Homo sapiens; test: Selectivity ratio of XI50 for human group-4 cPLA2 to XI50 for human calcium-independent group-6A iPLA2

With CCCC[C@H](NC(=O)C(=O)CCCCc1ccc(OC)cc1)C(=O)NCCCC(=O)OCc1ccccc1 the inhibition [1] was 27.7%, the inhibition [2] was 78.3% and the inhibition [3] was 47.9%.

In the case of CCCC[C@H](NC(=O)C(=O)CCCCc1ccc(OC)cc1)C(=O)OC(C)(C)C, the inhibition [1] is reported as 60.6%, the inhibition [2] is reported as 60% and the inhibition [3] is reported as 85.7%.

CCCC[C@@H](COCC(=O)OC(C)(C)C)NC(=O)C(=O)CCCCc1ccc(OC)cc1 showed an inhibition [2] of 93.6%.

With CCCC[C@@H](COCC(=O)OCC)NC(=O)C(=O)CCCCc1ccc(OC)cc1 the inhibition [2] was 75.2%.

Work on CCCC[C@H](NC(=O)C(=O)CCCCc1ccc(OC)cc1)C(=O)NCC(=O)OCc1ccccc1 yielded an XI50 (mole fraction) [4] of 0.026, an inhibition [2] greater than 95% and an inhibition [3] of 52.3%. The inhibition [5] was less than 25%.

Compound CCCC[C@H](NC(=O)C(=O)CCCCc1ccccc1)C(=O)NCC(=O)OC(C)(C)C has an inhibition [1] of 43.4%, an inhibition [2] of 91.1% and an inhibition [3] of 46.9%.

CCCC[C@H](NC(=O)C(=O)CCCCc1ccc(OC)cc1)C(=O)NCC(=O)NCC(=O)OC(C)(C)C showed an inhibition [2] of 66.5%, an inhibition [3] of 27.1% and an inhibition [5] of less than 25%.

In the case of CCCCC/C=C\C/C=C\C/C=C\C/C=C\CCCC(=O)C(F)(F)F, the XI50 (mole fraction) [6] is reported as 0.028.

For CCCC[C@H](NC(=O)C(=O)CCCCc1ccc2ccccc2c1)C(=O)NCC(=O)O, the inhibition [2] was less than 25%, the inhibition [3] was 43.1% and the inhibition [5] was less than 25%.

CCCC[C@H](NC(=O)C(=O)CCCCc1ccc(OC)cc1)C(=O)N[C@H](C)C(=O)OC(C)(C)C was tested, and the inhibition [1] was 49.9%, the inhibition [2] was 87.1% and the inhibition [3] was 73.4%.

CCCC[C@H](NC(=O)C(=O)CCCCc1ccc(OC)cc1)C(N)=O gave an inhibition [1] of 31.1%, an inhibition [2] of 66.2% and an inhibition [3] of 29.3%.

In the case of CCCC[C@H](NC(=O)C(=O)CCCCc1ccc2ccccc2c1)C(=O)NCC(=O)OCC, the inhibition [2] is reported as 77.1%, the inhibition [3] is reported as 70.5% and the inhibition [5] is reported as 54.4%.

With CCCC[C@@H](COCC(=O)O)NC(=O)C(=O)CCCCc1ccc(OC)cc1 the inhibition [2] was less than 25%.

Work on COc1ccc(CCCCC(=O)C(=O)N[C@H](C(=O)NCC(=O)OC(C)(C)C)C(C)C)cc1 yielded an inhibition [1] of 47.1%, an inhibition [2] of 85.7% and an inhibition [3] of 35.4%.

CCCC[C@H](NC(=O)C(=O)CCCCc1ccc(OC)cc1)C(=O)NCCC(=O)OC(C)(C)C gave an inhibition [2] of 83.1%, an inhibition [3] of 37.8% and an inhibition [5] of 32.5%.

CCCC[C@@H](NC(=O)C(=O)CCCCc1ccc(OC)cc1)C(=O)NCC(=O)OC(C)(C)C gave an inhibition [1] of 39.3%, an XI50 (mole fraction) [4] of 0.04 and an inhibition [2] greater than 95%. The inhibition [3] was 68%.

CCCC[C@H](NC(=O)C(=O)CCCCc1ccc(OC)cc1)C(=O)NCCCC(=O)OC(C)(C)C was tested, and the inhibition [1] was 44.8%, the XI50 (mole fraction) [4] was 0.007 and the inhibition [2] was greater than 95%. For the same compound, the Selectivity ratio (Homo sapiens) was 13 and the inhibition [3] was 52.6%.

CCCC[C@H](NC(=O)C(=O)CCCCc1ccc(OC)cc1)C(=O)NCCCCC(=O)OC(C)(C)C gave an inhibition [2] of 90.1%, an inhibition [3] of 64.5% and an inhibition [5] of 56.3%.

With CC[C@H](C)[C@H](NC(=O)C(=O)CCCCc1ccc(OC)cc1)C(=O)NCC(=O)OC(C)(C)C the inhibition [1] was 48.2%, the inhibition [2] was 81.8% and the inhibition [3] was 57.3%.

With CCCC[C@H](NC(=O)C(=O)CCCCc1ccc(OC)cc1)C(=O)N[C@@H](C)C(=O)OC(C)(C)C the inhibition [1] was 46.6%, the inhibition [2] was 87.5% and the inhibition [3] was 57.4%.

For CCCC[C@@H](COCC(=O)OC(C)(C)C)NC(=O)C(=O)CCCCc1ccccc1, the inhibition [2] was 76%, the inhibition [3] was 82.3% and the inhibition [5] was 57.5%.

CCCC[C@H](NC(=O)C(=O)CCCCc1ccccc1)C(=O)NCC(=O)O gave an inhibition [2] of less than 25%, an inhibition [3] of less than 25% and an inhibition [5] of less than 25%.

With COc1ccc(CCCCC(=O)C(=O)N[C@@H](CC(C)C)C(=O)NCC(=O)OC(C)(C)C)cc1 the inhibition [1] was 40.8%, the XI50 (mole fraction) [4] was 0.024 and the inhibition [2] was greater than 95%. It also gave an inhibition [3] of 51.6%.

CCCC[C@@H](COCC(=O)OC(C)(C)C)NC(=O)C(=O)CCCCc1ccc2ccccc2c1 showed an inhibition [1] of 63.9%, an inhibition [2] of 88.4% and an inhibition [3] of 85.5%.

COc1ccc(CCCCC(=O)C(=O)N[C@@H](CC(C)C)C(=O)NCCCC(=O)OC(C)(C)C)cc1 gave an inhibition [2] of 92.8%, an inhibition [3] of 58% and an inhibition [5] of less than 25%.

CCCC[C@H](NC(=O)C(=O)CCCCc1ccc2ccccc2c1)C(=O)NCC(=O)OC(C)(C)C was tested, and the inhibition [1] was 44.8%, the inhibition [2] was 89.1% and the inhibition [3] was 57.5%.

CCCC[C@H](NC(=O)C(=O)CCCCc1ccc(OC)cc1)C(=O)NCC(=O)OC(C)(C)C gave an XI50 (mole fraction) [4] of 0.012, an inhibition [2] greater than 95% and an inhibition [3] of 40.2%. The inhibition [5] was 45.3%.

From ChEMBL document CHEMBL3875208, “2-Oxoamides based on dipeptides as selective calcium-independent phospholipase A2 inhibitors” (Bioorg Med Chem, 2017)
